Screening data (PubChem BioAssay)
VLA-4 inh: inhibition in a human VLA-4 binding assay; P13612; VLA-4 expressing cells, ligand binding flow cytometry; inhibition, % (about 7 µM as worked out from the volumes in the protocol); hit rate 0.2% among 330,000; in the data active = inhibition above about 50%
GASC-1 inh: blocks human GASC-1 demethylase activity; inhibition, % at 2.35 µM; hit rate 0.069% among 330,000; AID 2099; GST-JMJD2C(1-420) H3K9me3 demethylation, DELFIA europium;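 active = more than half of a compound's replicate wells show inhibition beyond 50%, single wells judged on their own value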;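 note: signal counts dimethyl H3K9 product captured on neutravidin plate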
GRK2 inh: blocks RNA aptamer binding to human GRK2; bead flow cytometry, FAM-aptamer displacement from GRK2; inhibition of aptamer binding, % at 10 µM; AID 488847; hit rate 0.59% among 330,000;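 active = inhibition of aptamer binding above 40%, roughly 3 SD of noise, on plates passing a quality check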;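 note: median bead fluorescence of bound FAM aptamer so fluorescent compounds give negative values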
proCasp3 act: activates human procaspase-3; P42574; recombinant procaspase-3 D3A, Ac-DEVD-pNA absorbance 405 nm; activation, % at 8.5 µM; hit rate 0.11% among 330,000; AID 463141;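 active = activation above the mean of all tested compounds plus 3 SD, cut at about 21% in these data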
Target sequence (P42574 whole entry D9A/D28A/D175A): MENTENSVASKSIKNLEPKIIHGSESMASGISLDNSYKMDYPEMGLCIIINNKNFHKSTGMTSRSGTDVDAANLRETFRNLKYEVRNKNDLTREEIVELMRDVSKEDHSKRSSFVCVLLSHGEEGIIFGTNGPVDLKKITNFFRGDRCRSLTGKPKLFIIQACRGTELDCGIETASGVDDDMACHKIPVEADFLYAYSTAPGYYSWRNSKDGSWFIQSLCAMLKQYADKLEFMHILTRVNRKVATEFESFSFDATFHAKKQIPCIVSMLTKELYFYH
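material = Procaspase-3 D3A mutant | probe or stimulus = Ac-DEVD-pNA | compound = single dose, 8.5 µM nominal compound, 0.8% DMSO | timing = 1 h preincubation, 2 h reaction | measured by = 405 nm absorbance of p-nitroaniline, reads at 0 and 120 min | benchmarks = DMSO-only low control, 5 µM PC-3 D3A high control | repeats = singlicate, each compound tested once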
procasp7 counter: counter-screen: procaspase-7 (human) activation; P55210; recombinant procaspase-7, Ac-DEVD-pNA absorbance 405 nm; D23A/D198A/D206A triple mutant, cannot self-cleave; scale: DMSO 0, 5 µM enzyme 100; activation, % at 8.5 µM; hit rate 0.093% among 330,000; AID 463210;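 active = percent activation above the screen-wide mean plus 3 SD, cut at about 25% in these data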
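Replicates: singlicate. Assay system: Procaspase-7 triple mutant (PC-7 D3A). Signal: 405 nm absorbance of p-nitroaniline. Times: 1 h preincubation, 2 h reaction. Buffer or medium: Zinc-free HEPES pH 7.4 with 300 mM NaCl, 0.01% Triton X-100. Also added: DEVD-pNA substrate. Benchmarks: DMSO wells as 0%, DMSO with 5 µM added PC-7 as 100%.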
Hep lipid drop: hepatic lipid droplet formation modulation. AML12 mouse hepatocytes, oleate lipid droplets, BODIPY imaging. inhibition, % at 6.5 µM. hit rate 0.4% among 240,000. AID 1656;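 active = lipid droplet intensity inhibited by at least 50%, with more than 500 cells counted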
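System: AML12 hepatocytes (mouse). Probe or stimulus: oleic acid at 100 µM to induce lipid droplet formation. Times: overnight treatment with compound plus oleate. Detection: Image-based BODIPY and DAPI two-channel analysis. Evaluation: percent inhibition of filter-corrected integrated lipid droplet intensity per well.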
GRK2 CP1: human GRK2 inhibition confirmation, cherry pick 1; shares compounds with GRK2 inh; bead-bound GRK2, FAM-aptamer displacement, flow cytometry; aptamer displacement, % at 10 µM; hit rate 4% among 2,000;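 active = aptamer displacement above 40%, near three times the noise of non-fluorescent compounds, on plates passing quality checks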;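 note: negative values mostly reflect intrinsic compound fluorescence rather than true enhancement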
Aptamer quench SP: aptamer fluorescence quenching in GRK2 counter-screen | 2,000 tested, under 10 active | Carboxyfluorescein RNA aptamer on beads, flow cytometry quenching; active compounds read low | fluorescence response (% of DMSO), % at 10 µM | shares compounds with GRK2 inh | AID 504580;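 active = compounds that quench the bead-bound fluorescent RNA probe, cutting fluorescence to under half of the solvent control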;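 note: counterscreen run without GRK2 so only probe quenching by compound is measured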
GRK2 confirm 2: human GRK2 inhibition confirmation, cherry pick 2. inhibition of aptamer binding, % at 10 µM. 360 tested, under 10 active. AID 504782. bead-bound GRK2, FAM-aptamer displacement, flow cytometry. shares compounds with GRK2 inh;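 active = inhibition of aptamer binding above 40%, about triple the noise seen with nonglowing compounds, on plates passing quality control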;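 note: negative values mostly come from compounds that fluoresce themselves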
FAM quench SP: aptamer fluorescence quenching in GRK2 counter-screen; fluorescence response vs DMSO, % at 10 µM; shares compounds with GRK2 inh; carboxyfluorescein RNA aptamer beads, flow cytometry quenching; active compounds read low; 360 tested, under 10 active; AID 588494;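 active = response vs DMSO under 50%, meaning signal dropped by over half, treated as fluorescence quencher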;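 note: labelled aptamer on streptavidin beads without GRK2 as a quench counter-screen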
A number is an active result; 0 = inactive; - = no result shown. Sampled rows, rich in hits. Any-hit rate of the full collection: about 1.3%.

SMILES	VLA-4 inh	GASC-1 inh	GRK2 inh	proCasp3 act	procasp7 counter	Hep lipid drop	GRK2 CP1	Aptamer quench SP	others
CCCCN(C(=O)c1ccc(S(=O)(=O)N(CC)CC)cc1)c1c(N)n(CCC)c(=O)[nH]c1=O	0	0	0	0	0	0	-	-
CN(CC(=O)Nc1cccc(F)c1)C(=O)CCc1nc2sc3c(c2c(=O)[nH]1)CCCC3	0	0	0	0	0	-	0	0
O=S(=O)(NCc1ccccc1)c1ccc(Br)c2nsnc12	0	0	0	0	0	0	-	-
CCN(CC(=O)NCc1cccs1)C(=O)c1cc(Br)ccc1O	0	0	0	0	0	-	-	-
Cc1[nH]nc2c1/C(=N\O)CCC2	0	0	0	0	0	0	0	0
CCOc1ccc(NC(=O)CSc2ccc3nnc(-c4cccnc4)n3n2)cc1	0	0	41	0	0	0	-	-	GRK2 confirm 2=0;FAM quench SP=0
COc1ccc(NC(=O)c2cc([N+](=O)[O-])ccc2N2CCCCC2)cc1	0	0	0	0	0	0	-	-
Cc1[nH][nH]c(=O)c1C(c1ccc(-c2cccc(C(=O)O)c2)o1)c1c(C)[nH][nH]c1=O	0	0	42	0	0	0	-	-	GRK2 confirm 2=0;FAM quench SP=0
CC1CCCC(CC(=O)O)(CC(=O)O)C1 (stereo unspecified)	0	0	0	0	0	0	-	-
COc1cc2c(cc1NC(=O)c1cccc([N+](=O)[O-])c1)oc1ccccc12	0	0	92	0	0	0	0	0
CCOc1ccc(C2c3cc(OC)c(OC)cc3CC(=O)N2c2ccccc2)cc1 (stereo unspecified)	0	0	0	0	0	-	-	-
COc1cccc(NC(=O)Nc2cccc(C)n2)c1	0	0	58	0	0	0	0	0
COc1ccc(SCC(=O)Nc2ccccc2Cl)cc1	0	0	65	0	0	0	-	-	GRK2 confirm 2=0;FAM quench SP=0
Cc1nc(NC(=O)c2cccs2)ccc1Br	0	0	0	0	0	0	-	-
NC1=NC(c2cccc(Cl)c2)N(CCc2ccc(F)cc2)C(N)=N1 (stereo unspecified)	0	0	0	0	0	0	-	-
CC(C)N(Cc1ccccc1)C(=O)COC(=O)c1cc[n+]([O-])cc1	0	0	0	0	0	-	-	-
O=C(NC(=S)NCc1ccccc1)c1ccc2c(c1)OCO2	0	0	94	0	0	0	-	-	GRK2 confirm 2=0;FAM quench SP=0
CN(C)CCCNC1=CC(=O)CC(c2ccccc2)C1 (stereo unspecified)	0	0	80.0	0	0	0	0	0
S=C(NCC1CCCO1)NC1CC1 (stereo unspecified)	0	0	87	0	0	0	0	0
Cc1cccc(C)c1NC(=O)CNC(=O)C(C)NC(C)c1ccccc1Br (stereo unspecified)	0	0	0	0	0	-	-	-
CC(On1nnc2ccccc21)C(=O)N1CCN(Cc2ccccc2)CC1 (stereo unspecified)	0	0	0	0	0	0	-	-
Cc1cccc(OCC(=O)NCC(=O)N/N=C/c2cc(Br)cc(Br)c2O)c1	0	0	0	0	0	0	-	-
COCc1nnc(NC(=O)CCS(=O)(=O)c2ccccc2)s1	0	0	0	0	0	0	0	0
